ChEMBL document CHEMBL4513216, “Probing the Open Global Health Chemical Diversity Library for Multistage-Active Starting Points for Next-Generation Antimalarials” (ACS Infect Dis, 2020)

Test: Toxicity liver stage against HepG2, at 10uM
Format: cell-based
Parameters: test concentration 10 uM, cell line HepG2-A16-CD81EGFP
Conditions: human, HepG2-A16-CD81EGFP cells; read-out: INHIBITION
Method in brief: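 Uninfected HepG2-A16-CD81EGFP cells, 3 × 10^3 per well, 1536-well, plated on prespotted compound at 10 μM final, parasite-free screening media added to match infected plates; puromycin 10 μM positive, DMSO 0.5% negative; run in parallel with 48 h PbLuc assay at 37 °C, 5% CO2; viability by CellTiter-Glo luminescence, normalized to controls.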

Row | SMILES | cytotoxicity at 10 µM
1 | Cn1c2ccc(F)cc2c2ncn(CCCN(CCO)CCO)c(=O)c21 | 11.2%
2 | CN1CC[C@H](c2nnc(Cc3c[nH]c4ccccc34)o2)C1 | 4.84%
3 | Cn1nc(-c2cccs2)cc1[C@H]1CN2CC[C@H]1C[C@@H]2CN | 5.88%
4 | COCCN(Cc1cc(O)nc2ccccc12)C(=O)NC(C)C | 7.66%
5 | CCN1CCNC(=O)C12CCN(S(=O)(=O)c1ccc(OC)cc1)CC2 | 0.699%
6 | COCCN1CCC2(CCN(C(=O)c3ccc(F)cc3)CC2)C1=O | 2.85%
7 | CS(=O)(=O)N1C[C@@H]2CCN(C(=O)c3ccco3)[C@@H]2C1 | 10%
8 | COCc1cncc2c1CCN(Cc1cccnc1)C2 | 3.91%
9 | c1cc(C[C@H]2[C@H](N3CCOCC3)CCN2Cc2ccoc2)ccn1 | 10.2%
10 | CC(=O)N1CCOC2(CCCN(Cc3ccc(N(C)C)cc3)C2)C1 (stereo not given) | 0.603%
11 | O=C(c1ccoc1)N1CCc2c(COCc3ccncc3)cncc2C1 | 8.1%
12 | CNC(=O)C1CCN(c2nc3nc[nH]c(=O)c3s2)CC1 | -13.5%
13 | COc1ccc(C2SCC(=O)N2c2ncc(C)s2)cc1 (stereo not given) | 8.45%
14 | COC(=O)c1cccc(C2CNCCN2C(C)=O)c1 (stereo not given) | 3.31%
15 | CS(=O)(=O)c1cc(Cl)cnc1C1CCN(C(=O)C2CCOCC2)CC1 | 4.07%
16 | CN(C)c1ncc2c(O)nc(C3CCCNC3)cc2n1 (stereo not given) | 8.62%
17 | CNc1nc(C2CCCN(C(=O)C3CCCCC3)C2)nc2c1CNCC2 (stereo not given) | -1.85%
18 | Nc1nccnc1CC1CCCN(Cc2c[nH]c3ccccc23)C1 (stereo not given) | 2.81%
19 | Cc1cc(CCC(=O)N2CCCC2)nc(C2CCCN2)n1 (stereo not given) | 5.91%
20 | CCc1cc(C(=O)N2CCCC(c3[nH]ncc3S(C)(=O)=O)C2)no1 (stereo not given) | -0.335%
21 | CCc1nccn1-c1cccc(C2CCCN(C3CCCCC3)C2)n1 (stereo not given) | -5.08%
22 | Cc1c[nH]nc1C1CCCCN1C(=O)CC1(O)CCCCC1 (stereo not given) | -2.92%
23 | Cn1cc(C2CCCN2C(=O)c2cnc(-c3ncccn3)s2)cn1 (stereo not given) | 18.8%
24 | N#CCCN(Cc1ccco1)C(=O)COC1CCCCC1 | 6.35%
25 | CNC(=O)CCOC(=O)c1cccc(-n2ccc(C(F)(F)F)n2)c1 | -41.9%
26 | Cc1cc(C2CCCN(C(=O)COc3cc(F)ccc3F)C2)n[nH]1 (stereo not given) | -1.3%
27 | Cn1c(C2CCCN2C(=O)CN2CCCC2=O)nc2ccccc21 (stereo not given) | -3.47%

Row | SMILES | cytotoxicity at 10 µM
28 | CN1CCC(N2CCOC3(CCCC3)C2)C1=O (stereo not given) | -6.52%
29 | Cc1cnc(CN2CCN(C(C)c3nc(C4CC4)no3)CC2)cn1 (stereo not given) | 1.32%
30 | O=C(Cn1ccc(=O)c2ccccc21)Nc1cnccc1O | -4.08%
31 | O=C(N1CCOCC1)N1CCN(c2ccncc2Cl)CC1 | -4.79%
32 | CN(Cc1nc2ccccc2s1)C1CCCN(c2cccnn2)C1 (stereo not given) | 5.15%
33 | CC(=O)c1cccc(NC(=O)N(CCO)C2CCc3ccccc32)c1 (stereo not given) | -3.01%
34 | COCC(C)(C)NS(=O)(=O)C1CS(=O)(=O)c2ccccc21 (stereo not given) | 4.22%
35 | Cc1nc(-c2ccsc2)ccc1C(=O)N1CCn2c(C)nnc2C1 | -7.83%
36 | CC(C)(C)n1ncc2c(=O)[nH]c(NC3CC=CC3)nc21 | 1.68%
37 | CC(C)C(CNCc1cccc2c1OCO2)N1CCOCC1 (stereo not given) | -49.1%
38 | CCc1nc(C2CCCN2c2ncc(C(N)=O)cc2Cl)no1 (stereo not given) | -3.99%
39 | O=c1[nH]c(N2CCN(C3CC3)CC2)nc2c1cnn2-c1ccccc1 | 10.8%
40 | COC(=O)CCCNC(=O)COc1ccccc1C(F)(F)F | -0.969%
41 | O=C(NCC1CC1)[C@@H]1CC[C@@H]2[C@@H](CCN2CCOCc2ccccc2)O1 | -112%
42 | CN1CCN(Cc2cn3c(n2)CN(Cc2ccccn2)CC3)CC1 | -117%
43 | Cc1ccc(CN2CCC3(CCCN(S(C)(=O)=O)C3)C2)o1 (stereo not given) | -104%
44 | CC[C@H](C)Nc1ncc(-c2ccn(C3CCN(C(C)=O)CC3)n2)cn1 | -9.22%
45 | CC[C@@H](C)[C@@H](N)C(=O)Nc1cccc(-c2cnc(NCCO)nc2)c1 | -3.08%
46 | CCOc1ccc(-c2ccnc(C)n2)cc1C(=O)O | 5.59%
47 | c1cc(CN(CCCn2ccnc2)Cc2ccoc2)ccn1 | -11.1%
48 | O=C(NCCN1CCCC(CO)C1)c1ccc2sccc2c1 (stereo not given) | -5.35%
49 | CC(CCN1CCC(n2cc(CCO)nn2)CC1)c1ccccc1 (stereo not given) | 3.23%
50 | CCN(C)Cc1nc(-c2ccccc2NS(C)(=O)=O)oc1C | 3.63%
51 | Cc1nccc(NCc2cc3n(n2)CCCN(S(C)(=O)=O)C3)n1 | 2.35%
52 | C/C=C(\C)CN1C[C@H](NC(=O)c2cc[nH]c2C)[C@@H](C2CC2)C1 | 4.96%
53 | NCC1Cc2cc(Cl)cc(-c3cncc(C(=O)N4CCCCC4)n3)c2O1 (stereo not given) | -53%
54 | COc1ccc(-n2c(SC)nc(O)c(Cc3ccccc3)c2=O)cc1 | -7.52%

Row | SMILES | cytotoxicity at 10 µM
55 | CC(=O)NCc1nnc2n1CCN(c1ncnc3c(C)csc13)CC2 | 4.71%
56 | Cc1cc(F)cc(CN2CCCn3nc(CNS(C)(=O)=O)cc3C2)c1 | -3.85%
57 | Cc1nc(CCNc2nc(N(C)C)nc3c2CCCC3)cc(=O)[nH]1 | 6.86%
58 | COCC1CCN(S(=O)(=O)N2C[C@@H](C)[C@@](C)(O)C2)CC1 | 3.45%
59 | CC[C@H](C)Cn1nc(C2CCNCC2)n(Cc2ccccc2)c1=O | -5.82%
60 | CCN(CCO)C(=O)c1cc(Cn2c(C)nc3ccccc32)[nH]n1 | 8.51%
61 | CNC(=O)[C@@H]1C[C@@H](n2cc(-c3ccc(CN4CC=CC4)cc3)nn2)CN1 | 3.76%
62 | Cc1c(Br)cc2c(c1C)OCC(N(C)C)C2=O (stereo not given) | -13.1%
63 | Cc1cn(Cc2ccccc2)nc1N | -4.66%
64 | Cc1noc(C2CCN(C(=O)Nc3ccc(N(C)C)nc3)CC2)n1 | -3.45%
65 | CCn1c(CN2CCN(CCO)CC2)nc2c(F)cccc21 | -8.83%
66 | Cn1cnnc1C1CCCN(C(=O)CCc2ccc3c(c2)OCO3)C1 (stereo not given) | 0.415%
67 | COc1ccc(-c2nc(CN3CCCC3Cn3cccn3)no2)cc1 (stereo not given) | -1.89%
68 | CC(=O)N1CCC(N2CCC(c3nc(C)cc(C)n3)C2)CC1 (stereo not given) | -7.87%
69 | COc1ccccc1CN1CC[C@]2(C[C@@H](OCC(=O)N(C)C)CO2)C1 | -112%
70 | c1ncc(-c2ccc(C3CNCCO3)nc2)cn1 (stereo not given) | -5.33%
71 | Cc1ncsc1CN1C[C@H](C(=O)NCC2CC2)[C@@H]2CCO[C@@H]2C1 | -3.17%
72 | CN1CCN([C@@H]2CCN(C3CCOC3)[C@H]2Cc2cnn(C)c2)CC1 (stereo not given in full) | 6.28%
73 | O=C(Nc1cnccn1)[C@@H]1COC[C@H]2CN(C3CCC3)C[C@H]21 | 14.7%
74 | O=S(=O)(NC[C@]12COC[C@H]1CN(CCc1ccccc1)C2)C1CC1 | 12.7%
75 | CO[C@H]1CCN(c2nnc(C)s2)C[C@@H]1Cc1cccc(C)c1 | 16.6%
76 | O=C1COC2(CCN(Cc3ccsc3)CC2)CN1 | -3.46%
77 | CN(C)C[C@H]1OC[C@@H]2CN(C(=O)NCc3cccc(F)c3)CC[C@@H]21 | -2.12%
78 | CN1CCN(c2ncnc3c2CCN(c2ncc(F)cn2)CC3)CC1 | 7.61%
79 | O=C(NCCc1cccs1)[C@]12COC[C@H]1CN(Cc1ccccn1)C2 | -105%
80 | Cc1ccc(C(=O)N2C[C@@H]3CC[C@H]2CN(S(=O)(=O)N(C)C)C3)c(O)c1 | 3.41%
